{"source": "ChEMBL document CHEMBL2434878", "about": "“Synthesis and antimycobacterial activity of analogues of the bioactive natural products sampangine and cleistopholine” (Eur J Med Chem, 2013)"}
{"tested_on": "Mycobacterium tuberculosis", "assay": "Antimicrobial activity against Mycobacterium tuberculosis H37Rv ATCC 27294 expressing luciferase reporter gene infected in mouse J774 macrophages assessed as intracellular growth inhibition at 1 uM after 4 days by luminometry relative to untreated control", "format": "functional", "settings": "H37Rv ATCC 27294, J774, 96 h, read-out: GI", "outline": "(§1)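 J774.A1 murine macrophages were seeded at 40,000 cells/well, recovered overnight and infected with luminescent H37Rv. From 24 h post-infection, cells were treated for 4 days in DMEM with penicillin and fungizone, without gentamicin. Growth was read by luminescence after 1% n-decanal and expressed as percent inhibition versus untreated, in triplicate. Macrophage viability was checked by trypan blue.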", "units": {"inhibition of growth at 1 µM": "%"}}
{"smiles": "O=C1c2ccccc2C(=O)c2c(O)cc(-c3ccccc3)cc21", "inhibition of growth at 1 µM": 49}
{"smiles": "O=C1c2ccccc2-c2nccc3nc(-c4ccc(Cl)cc4)cc1c23", "inhibition of growth at 1 µM": 20.3}
{"smiles": "O=C1c2ccccc2-c2nccc3nc(-c4ccc(F)cc4)cc1c23", "inhibition of growth at 1 µM": 30.2}
{"tested_on": "Mycobacterium tuberculosis", "assay": "Antimicrobial activity against Mycobacterium tuberculosis H37Rv ATCC 27294 expressing luciferase reporter gene assessed as growth inhibition at 0.1 uM after 6 days by luminometry relative to control", "format": "functional", "settings": "H37Rv ATCC 27294, 144 h, read-out: GI", "outline": "(§2)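 Single-concentration screen of the luminescent H37Rv reporter strain in 7H9-10% FCS, inoculated at 50,000 RLU/ml, 6 days at 37 °C. Luminescence was read after n-decanal addition. Percent inhibition is versus the untreated culture, as the mean of triplicate cultures.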", "units": {"inhibition of growth at 0.1 µM": "%"}}
{"smiles": "COc1ccc(OC)c(-c2cc3c(c(C)n2)C(=O)c2ccccc2C3=O)c1", "inhibition of growth at 0.1 µM": "< 10"}
{"smiles": "Cc1ccc(-c2cc3c(c(C)n2)C(=O)c2ccccc2C3=O)cc1", "inhibition of growth at 0.1 µM": 54}
{"smiles": "Cc1ccc(-c2cc(O)c3c(c2)C(=O)c2ccccc2C3=O)cc1", "inhibition of growth at 0.1 µM": 21}
{"smiles": "CN(C)/C=C/c1cncc2c1C(=O)c1ccccc1C2=O", "inhibition of growth at 0.1 µM": "< 10"}
{"smiles": "Cc1nccc2c1C(=O)c1ccccc1C2=O", "inhibition of growth at 0.1 µM": 10}
{"smiles": "O=C1c2ccccc2C(=O)c2c(O)cc(-c3ccccc3)cc21", "inhibition of growth at 0.1 µM": 15}
{"smiles": "O=C1c2ccccc2-c2nccc3nc(-c4ccc(Cl)cc4)cc1c23", "inhibition of growth at 0.1 µM": 77}
{"smiles": "O=C1c2ccccc2-c2nccc3nc(-c4ccc(F)cc4)cc1c23", "inhibition of growth at 0.1 µM": 53}
{"tested_on": "Mycobacterium tuberculosis", "assay": "Antimicrobial activity against Mycobacterium tuberculosis H37Rv ATCC 27294 expressing luciferase reporter gene assessed as growth inhibition at 1 uM after 6 days by luminometry relative to control", "format": "functional", "settings": "H37Rv ATCC 27294, 144 h, read-out: GI", "outline": "as §2", "units": {"inhibition of growth at 1 µM": "%"}}
{"smiles": "COc1ccc(OC)c(-c2cc3c(c(C)n2)C(=O)c2ccccc2C3=O)c1", "inhibition of growth at 1 µM": 35}
{"smiles": "Cc1ccc(-c2cc3c(c(C)n2)C(=O)c2ccccc2C3=O)cc1", "inhibition of growth at 1 µM": 63}
{"smiles": "Cc1ccc(-c2cc(O)c3c(c2)C(=O)c2ccccc2C3=O)cc1", "inhibition of growth at 1 µM": 35}
{"smiles": "CN(C)/C=C/c1cncc2c1C(=O)c1ccccc1C2=O", "inhibition of growth at 1 µM": 17}
{"smiles": "Cc1nccc2c1C(=O)c1ccccc1C2=O", "inhibition of growth at 1 µM": 22}
{"smiles": "O=C1c2ccccc2C(=O)c2c(O)cc(-c3ccccc3)cc21", "inhibition of growth at 1 µM": 88}
{"smiles": "O=C1c2ccccc2-c2nccc3nc(-c4ccc(Cl)cc4)cc1c23", "inhibition of growth at 1 µM": 99}
{"smiles": "O=C1c2ccccc2-c2nccc3nc(-c4ccc(F)cc4)cc1c23", "inhibition of growth at 1 µM": 100}
{"tested_on": "Mycobacterium tuberculosis", "assay": "Antimicrobial activity against Mycobacterium tuberculosis H37Rv ATCC 27294 expressing luciferase reporter gene assessed as reduction in bacterial count after 6 days by luminometry", "format": "functional", "settings": "H37Rv ATCC 27294, 144 h", "outline": "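MIC by serial dilution in the 6-day luminescent H37Rv assay (7H9-10% FCS, 50,000 RLU/ml inoculum, triplicate wells, n-decanal read-out). MIC is the concentration giving at least one log10 reduction in signal versus the untreated control.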", "units": {"MIC90": "µM"}}
{"smiles": "O=C1c2ccccc2C(=O)c2c(O)cc(-c3ccccc3)cc21", "MIC90": 2.12}
{"smiles": "O=C1c2ccccc2-c2nccc3nc(-c4ccc(Cl)cc4)cc1c23", "MIC90": 1.85}
{"smiles": "O=C1c2ccccc2-c2nccc3nc(-c4ccc(F)cc4)cc1c23", "MIC90": 1.5}
{"tested_on": "Mycobacterium avium subsp. paratuberculosis", "assay": "Antimicrobial activity against Mycobacterium avium subsp. paratuberculosis ATCC 15769 expressing luciferase reporter gene assessed as growth inhibition after 6 days by luminometry", "format": "functional", "settings": "ATCC 15769, 144 h", "units": {"GI50": "µM"}}
{"smiles": "O=C1c2ccccc2C(=O)c2c(O)cc(-c3ccccc3)cc21", "GI50": 4.71}
{"smiles": "O=C1c2ccccc2-c2nccc3nc(-c4ccc(F)cc4)cc1c23", "GI50": 3.56}
{"tested_on": "not listed separately", "assay": "Antimicrobial activity against Mycobacterium avium subsp. avium ATCC 19698 expressing luciferase reporter gene assessed as growth inhibition after 6 days by luminometry", "format": "functional", "settings": "ATCC 19698, 144 h", "units": {"GI50": "µM"}}
{"smiles": "O=C1c2ccccc2C(=O)c2c(O)cc(-c3ccccc3)cc21", "GI50": 5.02}
{"smiles": "O=C1c2ccccc2-c2nccc3nc(-c4ccc(F)cc4)cc1c23", "GI50": 3.98}
{"tested_on": "Mycobacterium tuberculosis", "assay": "Antimicrobial activity against Mycobacterium tuberculosis H37Rv ATCC 27294 expressing luciferase reporter gene infected in mouse J774 macrophages assessed as intracellular growth inhibition at 2 uM after 4 days by luminometry relative to untreated control", "format": "functional", "settings": "H37Rv ATCC 27294, J774, 96 h, read-out: GI", "outline": "as §1", "units": {"inhibition of growth at 2 µM": "%"}}
{"smiles": "O=C1c2ccccc2C(=O)c2c(O)cc(-c3ccccc3)cc21", "inhibition of growth at 2 µM": 68.3}
{"smiles": "O=C1c2ccccc2-c2nccc3nc(-c4ccc(Cl)cc4)cc1c23", "inhibition of growth at 2 µM": 44.2}
{"smiles": "O=C1c2ccccc2-c2nccc3nc(-c4ccc(F)cc4)cc1c23", "inhibition of growth at 2 µM": 65.5}
{"tested_on": "Mycobacterium tuberculosis", "assay": "Antimicrobial activity against Mycobacterium tuberculosis H37Rv ATCC 27294 expressing luciferase reporter gene assessed as growth inhibition at 10 uM after 6 days by luminometry relative to control", "format": "functional", "settings": "H37Rv ATCC 27294, 144 h, read-out: GI", "outline": "as §2", "units": {"inhibition of growth at 10 µM": "%"}}
{"smiles": "COc1ccc(OC)c(-c2cc3c(c(C)n2)C(=O)c2ccccc2C3=O)c1", "inhibition of growth at 10 µM": 86}
{"smiles": "Cc1ccc(-c2cc3c(c(C)n2)C(=O)c2ccccc2C3=O)cc1", "inhibition of growth at 10 µM": 99}
{"smiles": "Cc1ccc(-c2cc(O)c3c(c2)C(=O)c2ccccc2C3=O)cc1", "inhibition of growth at 10 µM": 98}
{"smiles": "CN(C)/C=C/c1cncc2c1C(=O)c1ccccc1C2=O", "inhibition of growth at 10 µM": 53}
{"smiles": "Cc1nccc2c1C(=O)c1ccccc1C2=O", "inhibition of growth at 10 µM": 58}
{"smiles": "O=C1c2ccccc2C(=O)c2c(O)cc(-c3ccccc3)cc21", "inhibition of growth at 10 µM": 100}
{"smiles": "O=C1c2ccccc2-c2nccc3nc(-c4ccc(Cl)cc4)cc1c23", "inhibition of growth at 10 µM": 99}
{"smiles": "O=C1c2ccccc2-c2nccc3nc(-c4ccc(F)cc4)cc1c23", "inhibition of growth at 10 µM": 100}
{"tested_on": "Mycobacterium ulcerans", "assay": "Antimicrobial activity against Mycobacterium ulcerans 1615 expressing luciferase reporter gene assessed as growth inhibition after 6 days by luminometry", "format": "functional", "settings": "Mycobacterium ulcerans, 1615, 144 h", "outline": "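Luminescent M. ulcerans 1615 carrying pSMT1 luciferase plasmid, grown at 32 °C in 7H9 with 10% OADC and 0.2% glycerol. Serial dilutions from 10 mM DMSO stocks in 7H9 + 10% FCS; bacteria dosed at 50,000 RLU/ml, triplicate wells. After 6 days, light read over 10 s following 1% n-decanal in ethanol. GI50 taken at 50% growth reduction versus untreated culture.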", "units": {"GI50": "µM"}}
{"smiles": "O=C1c2ccccc2C(=O)c2c(O)cc(-c3ccccc3)cc21", "GI50": 12.6}
{"smiles": "O=C1c2ccccc2-c2nccc3nc(-c4ccc(F)cc4)cc1c23", "GI50": 9.23}
{"tested_on": "not listed separately", "assay": "Therapeutic index, ratio of IC50 for human HepG2/C3A cells to GI50 for Mycobacterium tuberculosis H37Rv ATCC 27294", "format": "cell-based", "settings": "read-out: TI", "outline": "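TI is NI50/GI50. NI50 came from a neutral red uptake assay in C3A hepatocytes (40,000 cells/well, 24 h exposure at 37 °C, 3 h dye, OD 530 nm with 620 nm reference): the concentration reducing dye uptake by 50%. GI50 came from the 6-day luminescent H37Rv assay.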"}
{"smiles": "O=C1c2ccccc2C(=O)c2c(O)cc(-c3ccccc3)cc21", "selectivity ratio": 12.6}
{"smiles": "O=C1c2ccccc2-c2nccc3nc(-c4ccc(Cl)cc4)cc1c23", "selectivity ratio": "> 69.4"}
{"smiles": "O=C1c2ccccc2-c2nccc3nc(-c4ccc(F)cc4)cc1c23", "selectivity ratio": "> 72.4"}
{"tested_on": "not listed separately", "assay": "Cytotoxicity against human HepG2/C3A cells after 24 hrs by neutral red dye uptake assay", "format": "cell-based", "settings": "not given", "units": {"IC50": "µM"}}
{"smiles": "O=C1c2ccccc2C(=O)c2c(O)cc(-c3ccccc3)cc21", "IC50": 10.8}
{"smiles": "O=C1c2ccccc2-c2nccc3nc(-c4ccc(Cl)cc4)cc1c23", "IC50": "> 50"}
{"smiles": "O=C1c2ccccc2-c2nccc3nc(-c4ccc(F)cc4)cc1c23", "IC50": "> 50"}
{"tested_on": "Mycobacterium tuberculosis", "assay": "Antimicrobial activity against Mycobacterium tuberculosis H37Rv ATCC 27294 expressing luciferase reporter gene assessed as growth inhibition after 6 days by luminometry", "format": "functional", "settings": "H37Rv ATCC 27294, 144 h", "outline": "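Luminescent H37Rv (pSMT1, V. harveyi luciferase) was declumped by filtration, adjusted to 50,000 RLU/ml in 7H9-10% FCS, and exposed to serial compound dilutions in triplicate for 6 days at 37 °C. Light was read for 10 s after adding 1% n-decanal. GI50 is the concentration giving 50% growth reduction versus untreated culture.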", "units": {"GI50": "µM"}}
{"smiles": "O=C1c2ccccc2C(=O)c2c(O)cc(-c3ccccc3)cc21", "GI50": 0.86}
{"smiles": "O=C1c2ccccc2-c2nccc3nc(-c4ccc(Cl)cc4)cc1c23", "GI50": 0.72}
{"smiles": "O=C1c2ccccc2-c2nccc3nc(-c4ccc(F)cc4)cc1c23", "GI50": 0.69}
{"tested_on": "Mycobacterium tuberculosis", "assay": "Antimicrobial activity against Mycobacterium tuberculosis H37Rv ATCC 27294 expressing luciferase reporter gene infected in mouse J774 macrophages assessed as intracellular growth inhibition at 0.5 uM after 4 days by luminometry relative to untreated control", "format": "functional", "settings": "H37Rv ATCC 27294, J774, 96 h, read-out: GI", "outline": "as §1", "units": {"inhibition of growth at 0.5 µM": "%"}}
{"smiles": "O=C1c2ccccc2C(=O)c2c(O)cc(-c3ccccc3)cc21", "inhibition of growth at 0.5 µM": 36.6}
{"smiles": "O=C1c2ccccc2-c2nccc3nc(-c4ccc(Cl)cc4)cc1c23", "inhibition of growth at 0.5 µM": 2.27}
{"smiles": "O=C1c2ccccc2-c2nccc3nc(-c4ccc(F)cc4)cc1c23", "inhibition of growth at 0.5 µM": 15.3}
